Columns and labels:
Assay type in all cases: functional
UACC-62 = test: Anticancer activity against human UACC62 cells after 48 hrs by sulforhodamine B assay; conditions: UACC-62, 48 h
Summary of the method: (§1)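 Cells from the 60-line full panel are preincubated on microtiter plates, then treated across a five-log dose range for 48 h. Growth is read with the protein-binding dye sulforhodamine B. GI50 is the concentration giving 50% growth inhibition relative to untreated control cells.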

EKVX = test: Anticancer activity against human EKVX cells after 48 hrs by sulforhodamine B assay
Summary of the method: (§2)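 Full 60-cell-line panel, compounds tested over a five-log dose range. Cells are preincubated on microtiter plates, the agent is added, and cultures run 48 h. The end point is sulphorhodamine B protein staining. GI50 is taken as the concentration giving 50% growth inhibition relative to untreated control cells.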

HL-60(TB) = test: Anticancer activity against human HL-60(TB) cells after 48 hrs by sulforhodamine B assay; conditions: HL-60, 48 h
Summary of the method: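 Run within the full 60-cell-line panel across a five-log dose range. GI50 was taken as the concentration causing 50% growth inhibition relative to untreated control cells.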

786-0 = test: Anticancer activity against human 786-0 cells after 48 hrs by sulforhodamine B assay; conditions: 786-0, 48 h; summary of the method: as §2
U-251 = test: Anticancer activity against human U251 cells after 48 hrs by sulforhodamine B assay; conditions: U-251, 48 h; summary of the method: as §1
CAKI-1 = test: Anticancer activity against human Caki1 cells after 48 hrs by sulforhodamine B assay; conditions: CAKI-1, 48 h; summary of the method: as §2
T47D = test: Anticancer activity against human T47D cells after 48 hrs by sulforhodamine B assay; summary of the method: as §1
HCT-116 = test: Anticancer activity against human HCT116 cells after 48 hrs by sulforhodamine B assay; conditions: HCT-116, 48 h; summary of the method: as §2
TK-10 = test: Anticancer activity against human TK10 cells after 48 hrs by sulforhodamine B assay; conditions: TK-10, 48 h; summary of the method: as §1
UO-31 = test: Anticancer activity against human UO31 cells after 48 hrs by sulforhodamine B assay; conditions: UO-31, 48 h; summary of the method: as §1
HT-29 = test: Anticancer activity against human HT-29 cells after 48 hrs by sulforhodamine B assay; conditions: HT-29, 48 h; summary of the method: as §2
HOP-92 = test: Anticancer activity against human HOP92 cells after 48 hrs by sulforhodamine B assay; conditions: HOP-92, 48 h; summary of the method: as §2
SK-OV-3 = test: Anticancer activity against human SKOV3 cells after 48 hrs by sulforhodamine B assay; conditions: SK-OV-3, 48 h; summary of the method: as §2
SK-MEL-28 = test: Anticancer activity against human SK-MEL-28 cells after 48 hrs by sulforhodamine B assay; conditions: SK-MEL-28, 48 h; summary of the method: as §2
IGROV-1 = test: Anticancer activity against human IGROV1 cells after 48 hrs by sulforhodamine B assay; conditions: IGROV-1, 48 h; summary of the method: as §2
SF-295 = test: Anticancer activity against human SF295 cells after 48 hrs by sulforhodamine B assay; conditions: SF-295, 48 h; summary of the method: as §2
[1] = Anticancer activity against human […] cells after 48 hrs by sulforhodamine B assay; summary of the method: as §2
PC-3 = test: Anticancer activity against human PC3 cells after 48 hrs by sulforhodamine B assay; conditions: PC-3, 48 h; summary of the method: as §2
OVCAR-8 = test: Anticancer activity against human OVCAR8 cells after 48 hrs by sulforhodamine B assay; conditions: OVCAR-8, 48 h; summary of the method: as §2
NCI-H23 = test: Anticancer activity against human NCI-H23 cells after 48 hrs by sulforhodamine B assay; conditions: NCI-H23, 48 h; summary of the method: as §2
NCI-H322M = test: Anticancer activity against human NCI-H322M cells after 48 hrs by sulforhodamine B assay; summary of the method: as §2
HCT-15 = test: Anticancer activity against human HCT15 cells after 48 hrs by sulforhodamine B assay; conditions: HCT-15, 48 h; summary of the method: as §2
MCF7 [2] = test: Anticancer activity against human MCF7 cells after 48 hrs by sulforhodamine B assay; conditions: MCF7, 48 h; summary of the method: as §2
SF-268 [3] = test: Anticancer activity against human SF268 cells assessed as cell growth at 100 uM after 48 hrs by sulforhodamine B assay relative to control; conditions: SF-268, 48 h, read-out: Activity
Summary of the method: (§3)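 Three-cell-line prescreen (NCI-H460 lung, MCF7 breast, SF 268 CNS), each preincubated on microtiter plates. The agent is added at a single concentration and cultures are incubated 48 h. Growth is read by sulphorhodamine B protein staining and reported as percent growth of treated versus untreated control cells; negative values indicate cell kill.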

OVCAR-5 = test: Anticancer activity against human OVCAR5 cells after 48 hrs by sulforhodamine B assay; conditions: OVCAR-5, 48 h; summary of the method: as §2
LOX IMVI = test: Anticancer activity against human LOXIMVI cells after 48 hrs by sulforhodamine B assay; summary of the method: as §2
A549 = test: Anticancer activity against human A549 cells after 48 hrs by sulforhodamine B assay; conditions: A549, 48 h; summary of the method: as §2
[4] = Anticancer activity against human Hs 578T cells after 48 hrs by sulforhodamine B assay; summary of the method: as §2
DU-145 = test: Anticancer activity against human DU145 cells after 48 hrs by sulforhodamine B assay; conditions: DU-145, 48 h; summary of the method: as §2
SF-539 = test: Anticancer activity against human SF539 cells after 48 hrs by sulforhodamine B assay; conditions: SF-539, 48 h; summary of the method: as §2
RXF 393 = test: Anticancer activity against human RXF393 cells after 48 hrs by sulforhodamine B assay; conditions: RXF 393, 48 h; summary of the method: as §2
SF-268 [5] = test: Anticancer activity against human SF268 cells after 48 hrs by sulforhodamine B assay; conditions: SF-268, 48 h; summary of the method: as §2
NCI-H522 = test: Anticancer activity against human NCI-H522 cells after 48 hrs by sulforhodamine B assay; conditions: NCI-H522, 48 h; summary of the method: as §2
MCF7 [6] = test: Anticancer activity against human MCF7 cells assessed as cell growth at 100 uM after 48 hrs by sulforhodamine B assay relative to control; conditions: MCF7, 48 h, read-out: Activity; summary of the method: as §3
UACC-257 = test: Anticancer activity against human UACC257 cells after 48 hrs by sulforhodamine B assay; conditions: UACC-257, 48 h; summary of the method: as §1
M14 = test: Anticancer activity against human M14 cells after 48 hrs by sulforhodamine B assay; conditions: M14, 48 h; summary of the method: as §2
ACHN = test: Anticancer activity against human ACHN cells after 48 hrs by sulforhodamine B assay; summary of the method: as §2
NCI/ADR-RES = test: Anticancer activity against human NCI/ADR-RES cells after 48 hrs by sulforhodamine B assay; summary of the method: as §2
OVCAR-3 = test: Anticancer activity against human OVCAR-3 cells after 48 hrs by sulforhodamine B assay; conditions: OVCAR-3, 48 h; summary of the method: as §2
MDA-MB-231 = test: Anticancer activity against human MDA-MB-231 cells after 48 hrs by sulforhodamine B assay; conditions: MDA-MB-231, 48 h; summary of the method: as §2
SN12C = test: Anticancer activity against human SN12C cells after 48 hrs by sulforhodamine B assay; summary of the method: as §2
OVCAR-4 = test: Anticancer activity against human OVCAR4 cells after 48 hrs by sulforhodamine B assay; conditions: OVCAR-4, 48 h; summary of the method: as §2
NCI-H226 = test: Anticancer activity against human NCI-H226 cells after 48 hrs by sulforhodamine B assay; conditions: NCI-H226, 48 h; summary of the method: as §2
KM12 = test: Anticancer activity against human KM12 cells after 48 hrs by sulforhodamine B assay; conditions: KM12, 48 h; summary of the method: as §2
Malme-3M = test: Anticancer activity against human MALME-3M cells after 48 hrs by sulforhodamine B assay; summary of the method: as §2
SNB-19 = test: Anticancer activity against human SNB19 cells after 48 hrs by sulforhodamine B assay; conditions: SNB-19, 48 h; summary of the method: as §2
COLO 205 = test: Anticancer activity against human COLO205 cells after 48 hrs by sulforhodamine B assay; conditions: COLO 205, 48 h; summary of the method: as §2
MDA-MB-435 = test: Anticancer activity against human MDA-MB-435 cells after 48 hrs by sulforhodamine B assay; conditions: MDA-MB-435, 48 h; summary of the method: as §2
CCRF-CEM = test: Anticancer activity against human CCRF-CEM cells after 48 hrs by sulforhodamine B assay; summary of the method: as §2
SW-620 = test: Anticancer activity against human SW620 cells after 48 hrs by sulforhodamine B assay; conditions: SW-620, 48 h; summary of the method: as §1
MOLT-4 = test: Anticancer activity against human MOLT4 cells after 48 hrs by sulforhodamine B assay; conditions: MOLT-4, 48 h; summary of the method: as §2
SR = test: Anticancer activity against human SR cells after 48 hrs by sulforhodamine B assay; summary of the method: as §1
K562 = test: Anticancer activity against human K562 cells after 48 hrs by sulforhodamine B assay; conditions: K562, 48 h; summary of the method: as §2
HOP-62 = test: Anticancer activity against human HOP62 cells after 48 hrs by sulforhodamine B assay; conditions: HOP-62, 48 h; summary of the method: as §2
HCC 2998 = test: Anticancer activity against human HCC2998 cells after 48 hrs by sulforhodamine B assay; conditions: HCC 2998, 48 h; summary of the method: as §2
NCI-H460 [7] = test: Anticancer activity against human NCI-H460 cells assessed as cell growth at 100 uM after 48 hrs by sulforhodamine B assay relative to control; conditions: NCI-H460, 48 h, read-out: Activity; summary of the method: as §3
NCI-H460 [8] = test: Anticancer activity against human NCI-H460 cells after 48 hrs by sulforhodamine B assay; conditions: NCI-H460, 48 h; summary of the method: as §2
SNB-75 = test: Anticancer activity against human SNB75 cells after 48 hrs by sulforhodamine B assay; conditions: SNB-75, 48 h; summary of the method: as §1

Structure (SMILES): Fc1cc(-c2nnc3n2N=C(c2ccc(Cl)cc2Cl)CS3)c(Cl)cc1Cl
- GI50 (UACC-62): 24.9 µM
- GI50 (EKVX): 58.5 µM
- GI50 (HL-60(TB)): > 100 µM
- GI50 (786-0): 47.1 µM
- GI50 (U-251): 56.2 µM
- GI50 (CAKI-1): 35.9 µM
- GI50 (T47D): 17.7 µM
- GI50 (HCT-116): 25.4 µM
- GI50 (TK-10): 77.3 µM
- GI50 (UO-31): 60.2 µM
- GI50 (HT-29): 40.5 µM
- GI50 (HOP-92): 54.2 µM
- GI50 (SK-OV-3): 48 µM
- GI50 (SK-MEL-28): 40.2 µM
- GI50 (IGROV-1): 50.4 µM
- GI50 (SF-295): 36.4 µM
- GI50 [1]: 25.3 µM
- GI50 (PC-3): 39.2 µM
- GI50 (OVCAR-8): 57.3 µM
- GI50 (NCI-H23): 82.5 µM
- GI50 (NCI-H322M): 76.4 µM
- GI50 (HCT-15): 38.3 µM
- GI50 (MCF7 [2]): 31.3 µM
- growth at 100 µM (SF-268 [3]): 76%
- GI50 (OVCAR-5): > 100 µM
- GI50 (LOX IMVI): 34.3 µM
- GI50 (A549): 58 µM
- GI50 [4]: 33.6 µM
- GI50 (DU-145): 49.5 µM
- GI50 (SF-539): 39.2 µM
- GI50 (RXF 393): 51 µM
- GI50 (SF-268 [5]): 36.6 µM
- GI50 (NCI-H522): 50.8 µM
- growth at 100 µM (MCF7 [6]): 69%
- GI50 (UACC-257): 86 µM
- GI50 (M14): 37.5 µM
- GI50 (ACHN): 66.6 µM
- GI50 (NCI/ADR-RES): 30.8 µM
- GI50 (OVCAR-3): 22.8 µM
- GI50 (MDA-MB-231): 33.7 µM
- GI50 (SN12C): 56.4 µM
- GI50 (OVCAR-4): > 100 µM
- GI50 (NCI-H226): 36.5 µM
- GI50 (KM12): 41.9 µM
- GI50 (Malme-3M): 26.6 µM
- GI50 (SNB-19): 25.4 µM
- GI50 (COLO 205): 32.9 µM
- GI50 (MDA-MB-435): 24.4 µM
- GI50 (CCRF-CEM): 27.6 µM
- GI50 (SW-620): 36.8 µM
- GI50 (MOLT-4): 75.1 µM
- GI50 (SR): > 100 µM
- GI50 (K562): 47.5 µM
- GI50 (HOP-62): 44.2 µM
- GI50 (HCC 2998): 35 µM
- growth at 100 µM (NCI-H460 [7]): 32%
- GI50 (NCI-H460 [8]): 37.3 µM
- GI50 (SNB-75): > 100 µM
